In assay [1] the test system is MGC-803. In words: Induction of ROS generation in human MGC-803 cells at 3 uM incubated for 24 hrs by DCFH-DA staining based flow cytometry analysis (reference value: 1.4%). The assay is classed as functional. On the technique in general: A flow cytometer gives signals particle by particle.
The test system of assay [2] is MGC-803. In words: Inhibition of cullin2 neddylation in UBC/DCN1 overactivated human MGC-803 cells at 0.3 to 10 uM incubated for 24 hrs by Western blot analysis. The assay is classed as cell-based. To be noted: dose 0.3-10 µM. An outline of the steps:
(§1)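 Cells in 6-well plates were exposed to compound for 24 h. MGC-803 were grown in DMEM and KYSE70 in RPMI 1640, both with 10% FBS at 37 °C and 5% CO2. Lysates were made in RIPA with protease inhibitors and quantified by BCA. 30 μg protein was run on 8% SDS-PAGE and blotted to nitrocellulose. Primary antibodies were applied overnight at 4 °C, then HRP secondaries, with ECL and film detection. GAPDH was the loading control. Run three times.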
Background: A western blot detects proteins with antibodies after separation by electrophoresis.

The next assay addresses Cullin-4A (Homo sapiens) (UniProt Q13619). In words: Inhibition of cullin4A neddylation in UBC/DCN1 overactivated human MGC-803 cells at 0.3 to 10 uM incubated for 24 hrs by Western blot analysis. The assay is classed as cell-based. To be noted: dose 0.3-10 µM. An outline of the steps: as §1
Assay [3] relates to MGC-803. In words: Induction of ROS generation in human MGC-803 cells at 0.3 uM incubated for 24 hrs by DCFH-DA staining based flow cytometry analysis (reference value: 1.4%). The assay is classed as functional.
The target in the next assay is Cullin-4B (Homo sapiens) (UniProt Q13620). In words: Inhibition of cullin4B neddylation in UBC/DCN1 overactivated human MGC-803 cells at 0.3 to 10 uM incubated for 24 hrs by Western blot analysis. The assay is classed as cell-based. Conditions: dose 0.3-10 µM. In a few lines: as §1
The next assay concerns the target Cullin-1 (Homo sapiens) (UniProt Q13616). In words: Inhibition of cullin1 neddylation in UBC/DCN1 overactivated human MGC-803 cells at 0.3 to 10 uM incubated for 24 hrs by Western blot analysis. The assay is classed as cell-based. To be noted: dose 0.3-10 µM. An outline of the steps: as §1
For another assay, the target named is T1, Cullin-5 (Homo sapiens) (UniProt Q93034).
T1 sequence (whole entry): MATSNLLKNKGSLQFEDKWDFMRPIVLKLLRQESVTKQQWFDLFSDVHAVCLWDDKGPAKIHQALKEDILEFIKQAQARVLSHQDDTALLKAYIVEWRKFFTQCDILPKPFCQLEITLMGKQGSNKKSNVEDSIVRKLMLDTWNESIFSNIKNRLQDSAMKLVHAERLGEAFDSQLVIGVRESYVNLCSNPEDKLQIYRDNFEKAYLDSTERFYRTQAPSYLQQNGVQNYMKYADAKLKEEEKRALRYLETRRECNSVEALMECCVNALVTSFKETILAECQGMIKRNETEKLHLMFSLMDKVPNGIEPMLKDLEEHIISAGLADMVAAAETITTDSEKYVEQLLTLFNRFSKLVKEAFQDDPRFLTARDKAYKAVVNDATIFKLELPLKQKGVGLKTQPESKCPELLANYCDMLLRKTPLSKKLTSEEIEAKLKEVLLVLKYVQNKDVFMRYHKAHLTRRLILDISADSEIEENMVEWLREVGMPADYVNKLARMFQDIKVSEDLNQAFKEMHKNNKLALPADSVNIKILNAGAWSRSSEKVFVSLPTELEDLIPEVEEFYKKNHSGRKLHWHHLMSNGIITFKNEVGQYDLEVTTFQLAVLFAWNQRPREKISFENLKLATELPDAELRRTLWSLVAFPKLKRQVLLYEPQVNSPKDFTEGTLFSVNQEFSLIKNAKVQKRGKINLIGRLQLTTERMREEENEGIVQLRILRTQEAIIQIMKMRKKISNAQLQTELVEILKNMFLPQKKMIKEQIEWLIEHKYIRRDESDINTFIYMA
In words: Inhibition of cullin5 neddylation in UBC/DCN1 overactivated human MGC-803 cells at 0.3 to 10 uM incubated for 24 hrs by Western blot analysis. The assay is classed as cell-based. Conditions: dose 0.3-10 µM. In a few lines:
as §1

Assay [4] relates to MGC-803. In words: Inhibition of cullin3 neddylation in UBC/DCN1 overactivated human MGC-803 cells at 0.3 to 10 uM incubated for 24 hrs by Western blot analysis. The assay is classed as cell-based. To be noted: dose 0.3-10 µM. An outline of the steps: as §1
The target in assay [5] is DCN1-like protein 1/NEDD8-conjugating enzyme Ubc12 (Homo sapiens, UniProt Q96GG9). In words: Inhibition of GST-tagged DCN1 PONY domain (unknown origin)/human N-terminal acetylated UBC12 (1 to 12 residues) protein-protein interaction incubated for 1 hr by HTRF analysis. The assay is classed as protein assay. Background: TR-FRET usually uses a lanthanide donor and a delayed reading to cut background.

The subject of assay [6] is MGC-803. As to the kind of experiment: Induction of ROS generation in human MGC-803 cells at 1 uM incubated for 24 hrs by DCFH-DA staining based flow cytometry analysis (reference value: 1.4%). The assay is classed as functional.

Broadly, the IC50 is the concentration that gives 50% inhibition. The low end stands for higher potency, the high end for lower potency.

The source made the active and inactive calls. The rule behind the calls is not given here.

Chain of Cullin-4A (Homo sapiens) (Q13619 whole entry): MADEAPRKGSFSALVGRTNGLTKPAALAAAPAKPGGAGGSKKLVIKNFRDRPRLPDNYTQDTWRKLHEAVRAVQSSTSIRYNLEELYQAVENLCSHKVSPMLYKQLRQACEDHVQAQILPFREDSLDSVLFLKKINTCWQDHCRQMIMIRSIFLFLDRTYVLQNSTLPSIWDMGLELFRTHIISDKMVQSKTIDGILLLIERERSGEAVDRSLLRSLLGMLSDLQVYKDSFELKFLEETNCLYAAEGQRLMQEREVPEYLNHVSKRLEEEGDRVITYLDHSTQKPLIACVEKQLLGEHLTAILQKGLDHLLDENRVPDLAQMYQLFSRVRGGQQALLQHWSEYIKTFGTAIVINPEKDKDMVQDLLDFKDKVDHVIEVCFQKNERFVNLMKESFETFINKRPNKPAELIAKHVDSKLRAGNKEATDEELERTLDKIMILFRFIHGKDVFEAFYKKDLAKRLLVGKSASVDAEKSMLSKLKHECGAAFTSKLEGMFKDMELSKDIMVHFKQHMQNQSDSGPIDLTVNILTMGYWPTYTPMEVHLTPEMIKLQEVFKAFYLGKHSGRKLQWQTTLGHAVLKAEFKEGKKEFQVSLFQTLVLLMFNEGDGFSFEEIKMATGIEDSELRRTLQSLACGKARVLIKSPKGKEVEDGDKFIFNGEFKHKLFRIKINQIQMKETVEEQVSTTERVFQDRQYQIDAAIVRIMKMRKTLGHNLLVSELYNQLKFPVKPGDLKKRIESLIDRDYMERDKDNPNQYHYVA
Chain of DCN1-like protein 1/NEDD8-conjugating enzyme Ubc12 (Q96GG9 whole entry, the tested form may be a part): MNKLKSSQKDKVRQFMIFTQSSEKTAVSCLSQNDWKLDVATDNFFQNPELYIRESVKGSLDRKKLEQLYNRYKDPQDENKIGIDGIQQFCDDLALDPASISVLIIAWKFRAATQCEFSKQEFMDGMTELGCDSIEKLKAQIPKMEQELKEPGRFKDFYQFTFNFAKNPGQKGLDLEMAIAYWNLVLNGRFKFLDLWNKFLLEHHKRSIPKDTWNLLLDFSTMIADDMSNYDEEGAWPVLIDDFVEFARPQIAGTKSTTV
Chain of DCN1-like protein 1/NEDD8-conjugating enzyme Ubc12 (P61081 whole entry, further chain, the tested form may be a part): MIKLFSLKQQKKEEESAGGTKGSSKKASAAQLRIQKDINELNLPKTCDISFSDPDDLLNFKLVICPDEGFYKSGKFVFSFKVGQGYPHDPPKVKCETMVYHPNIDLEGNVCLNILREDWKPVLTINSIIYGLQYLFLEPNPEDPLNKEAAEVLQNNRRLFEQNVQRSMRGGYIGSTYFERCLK
Chain of Cullin-4B (Homo sapiens) (Q13620 whole entry): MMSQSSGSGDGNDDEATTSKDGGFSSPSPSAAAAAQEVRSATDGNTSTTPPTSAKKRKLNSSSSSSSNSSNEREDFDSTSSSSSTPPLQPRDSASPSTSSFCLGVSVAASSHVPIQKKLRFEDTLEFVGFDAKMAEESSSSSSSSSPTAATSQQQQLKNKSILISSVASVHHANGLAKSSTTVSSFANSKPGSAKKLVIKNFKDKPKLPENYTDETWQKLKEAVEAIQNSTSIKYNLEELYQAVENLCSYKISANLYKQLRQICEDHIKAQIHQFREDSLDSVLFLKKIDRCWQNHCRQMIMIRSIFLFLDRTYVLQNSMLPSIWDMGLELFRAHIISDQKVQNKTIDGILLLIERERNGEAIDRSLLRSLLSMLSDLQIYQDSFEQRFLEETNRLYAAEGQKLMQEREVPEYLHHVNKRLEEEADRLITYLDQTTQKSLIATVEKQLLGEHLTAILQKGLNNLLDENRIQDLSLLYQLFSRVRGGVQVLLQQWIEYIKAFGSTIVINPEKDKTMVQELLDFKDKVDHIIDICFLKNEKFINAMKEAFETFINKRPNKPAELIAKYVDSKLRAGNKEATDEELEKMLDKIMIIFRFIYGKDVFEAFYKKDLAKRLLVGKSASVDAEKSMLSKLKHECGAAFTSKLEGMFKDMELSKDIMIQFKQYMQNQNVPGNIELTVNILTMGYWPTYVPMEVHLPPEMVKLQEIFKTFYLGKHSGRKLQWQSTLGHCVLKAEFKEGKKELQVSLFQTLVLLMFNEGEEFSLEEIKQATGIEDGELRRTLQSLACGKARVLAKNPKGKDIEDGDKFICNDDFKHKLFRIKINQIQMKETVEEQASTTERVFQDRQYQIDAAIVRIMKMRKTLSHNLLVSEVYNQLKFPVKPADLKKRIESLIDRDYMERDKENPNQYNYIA
Chain of Cullin-1 (Homo sapiens) (Q13616 whole entry): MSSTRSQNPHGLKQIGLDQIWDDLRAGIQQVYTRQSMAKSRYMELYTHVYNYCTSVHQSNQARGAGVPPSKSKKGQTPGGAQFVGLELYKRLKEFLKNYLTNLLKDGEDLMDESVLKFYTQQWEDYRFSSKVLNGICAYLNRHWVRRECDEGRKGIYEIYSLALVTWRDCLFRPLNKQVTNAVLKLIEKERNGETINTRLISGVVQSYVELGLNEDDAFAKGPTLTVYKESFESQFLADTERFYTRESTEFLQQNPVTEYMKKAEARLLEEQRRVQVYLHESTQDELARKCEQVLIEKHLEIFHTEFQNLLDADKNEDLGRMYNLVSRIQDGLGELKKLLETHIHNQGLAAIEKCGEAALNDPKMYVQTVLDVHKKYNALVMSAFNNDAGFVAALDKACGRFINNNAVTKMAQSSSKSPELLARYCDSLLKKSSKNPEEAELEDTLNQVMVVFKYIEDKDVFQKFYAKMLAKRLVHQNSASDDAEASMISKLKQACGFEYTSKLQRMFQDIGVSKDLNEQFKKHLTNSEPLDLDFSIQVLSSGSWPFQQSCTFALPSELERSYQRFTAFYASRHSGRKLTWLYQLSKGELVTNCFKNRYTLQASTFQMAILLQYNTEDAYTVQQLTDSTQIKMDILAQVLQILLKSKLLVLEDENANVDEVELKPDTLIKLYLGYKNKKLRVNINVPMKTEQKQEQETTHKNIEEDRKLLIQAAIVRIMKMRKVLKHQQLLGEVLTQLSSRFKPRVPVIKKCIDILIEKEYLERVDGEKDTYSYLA

Regarding `CCCCCc1c(C)nc2nc(SCc3ccc(Cl)cc3)nn2c1Sc1nnnn1CCN(C)C.Cl`, the figures for the Activity in the assay on MGC-803 [1], with MGC-803 [3] and in the assay with MGC-803 [6] were 0.7%, 2.5% and 2.6%, respectively. The inhibition entry with MGC-803 [2], at Cullin-4A (Homo sapiens), on Cullin-4B (Homo sapiens), on Cullin-1 (Homo sapiens), at Cullin-5 (Homo sapiens) and in the assay with MGC-803 [4] was “inactive” each time. Besides, the 50% inhibitory concentration (IC50) in [5] was more than 50 µM.

The values are drawn from ChEMBL document CHEMBL5260843 (J Med Chem, 2019).
